Measurements published in ChEMBL document CHEMBL4350961, “Discovery of Pyrrolo[3,2- d]pyrimidin-4-one Derivatives as a New Class of Potent and Cell-Active Inhibitors of P300/CBP-Associated Factor Bromodomain” (J Med Chem, 2019).
Active and inactive are the calls of the source. The rule behind the calls is not given here.

Legend:
[1] = biological target: Insulin receptor (Homo sapiens) (UniProt P06213); assay: Inhibition of recombinant human IR (1005 to 1310 residues) at 10 uM using KKSRGDYMTMQIG as substrate measured after 40 mins in presence of [gamma33P]ATP by scintillation counting method
[2] = biological target: Histone acetyltransferase KAT2B (Homo sapiens, UniProt Q92831); assay: Binding affinity to human partial length PCAF (G715 to D831 residues) expressed in bacterial expression system at 1 uM by BROMOscan assay
Method in brief: (§1)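 BROMOscan bromodomain cross-screen run by an outside service, compound at 1 µM against 32 recombinant bromodomains. Binding given as percent of control.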

[3] = biological target: Serine/threonine-protein kinase SIK1 (Homo sapiens) (UniProt P57059); assay: Inhibition of human SIK (1 to 281 residues) using AMARAASAAALARRR as substrate measured after 40 mins in presence of [gamma33P]ATP by scintillation counting method
Method in brief: (§2)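 Kinase panel of 422 kinases screened by Eurofins KinaseProfiler at a single test-compound concentration of 10 µM.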

[4] = biological target: Serine/threonine-protein kinase DCLK3 (Homo sapiens) (UniProt Q9C098); assay: Inhibition of recombinant human DCAMKL3 (345 to end residues) at 10 uM using KKLNRTLSFAEPG as substrate measured after 40 mins in presence of [gamma33P]ATP by scintillation counting method
[5] = biological target: Bromodomain-containing protein 7 (Homo sapiens) (UniProt Q9NPI1); assay: Binding affinity to human partial length BRD7 (L125 to R254 residues) expressed in mammalian expression system at 1 uM by BROMOscan assay; method in brief: as §1
[6] = biological target: MAPK/MAK/MRK overlapping kinase (Homo sapiens) (UniProt Q9UQ07); assay: Inhibition of recombinant human MOK (1 to 343 residues) at 10 uM using RSRSRSRSRSRSRSR as substrate measured after 40 mins in presence of [gamma33P]ATP by scintillation counting method
[7] = biological target: Histone acetyltransferase KAT2A (Homo sapiens, UniProt Q92830); assay: Binding affinity to human partial length GCN5L2 (E726 to K837 residues) expressed in bacterial expression system at 1 uM by BROMOscan assay; method in brief: as §1
[8] = biological target: Serine/threonine-protein kinase 38-like (Homo sapiens) (UniProt Q9Y2H1); assay: Inhibition of recombinant human NDR2 (83 to end residues) at 10 uM using RSRSRSRSRSRSRSR as substrate measured after 40 mins in presence of [gamma33P]ATP by scintillation counting method
[9] = biological target: Mitogen-activated protein kinase kinase kinase 2 (Homo sapiens) (UniProt Q9Y2U5); assay: Inhibition of recombinant full-length human MEKK2 at 10 uM using myelin basic protein as substrate measured after 40 mins in presence of [gamma33P]ATP by scintillation counting method
[10] = biological target: Mitogen-activated protein kinase kinase kinase 10 (Homo sapiens) (UniProt Q02779); assay: Inhibition of recombinant human MLK2 (1 to 449 residues) at 10 uM using myelin basic protein as substrate measured after 40 mins in presence of [gamma33P]ATP by scintillation counting method
[11] = biological target: Casein kinase I (Homo sapiens) (UniProt Q9HCP0+P78368+P48730+P49674+P48729); assay: Inhibition of CK1 (unknown origin) at 10 uM; type: protein assay; method in brief: as §2
[12] = biological target: Ribosomal protein S6 kinase alpha-1 (Homo sapiens) (UniProt Q15418); assay: Inhibition of recombinant full-length human Rsk1 at 10 uM using KKKNRTLSVA as substrate measured after 40 mins in presence of [gamma33P]ATP by scintillation counting method
[13] = biological target: Phosphatidylinositol 4-phosphate 3-kinase C2 domain-containing subunit alpha (Homo sapiens) (UniProt O00443); assay: Inhibition of recombinant human PI3KC2alpha (299 to end residues) at 10 uM using phosphatidylinositol as substrate measured after 40 mins by HTRF assay
[14] = biological target: Protein kinase C beta type (Homo sapiens) (UniProt P05771); assay: Inhibition of recombinant human PKCbeta1 (2 to end residues) at 10 uM using histone H1 as substrate measured after 40 mins in presence of [gamma33P]ATP by scintillation counting method
[15] = biological target: Nucleosome-remodeling factor subunit BPTF (Homo sapiens, UniProt Q12830); assay: Binding affinity to human partial length FALZ (S2791 to H2911 residues) expressed in bacterial expression system at 1 uM by BROMOscan assay; method in brief: as §1
[16] = biological target: Bromodomain-containing protein 3 (Homo sapiens) (UniProt Q15059); assay: Binding affinity to human partial length BRD3 bromodomain 1 (P24 to E144 residues) expressed in bacterial expression system at 1 uM by BROMOscan assay; method in brief: as §1
[17] = biological target: LIM domain kinase 1 (Homo sapiens) (UniProt P53667); assay: Inhibition of recombinant human LIMK1 (285 to 638 residues) at 10 uM using cofilin as substrate measured after 40 mins in presence of [gamma33P]ATP by scintillation counting method
[18] = biological target: Serine/threonine-protein kinase Nek6 (Homo sapiens) (UniProt Q9HC98); assay: Inhibition of recombinant human NEK6 (2 to end residues) at 10 uM using FLAKSFGSPNRAYKK as substrate measured after 40 mins in presence of [gamma33P]ATP by scintillation counting method
Homo sapiens = species: Homo sapiens; assay: Inhibition of recombinant human Flt4 V1128L/H1146R mutant (800 to end residues) at 10 uM using GGEEEEYFELVKKKK as substrate measured after 40 mins in presence of [gamma33P]ATP by scintillation counting method
[19] = biological target: Bromodomain testis-specific protein (Homo sapiens) (UniProt Q58F21); assay: Binding affinity to human partial length BRDT bromodomain 1 (N21 to E137 residues) expressed in bacterial expression system at 1 uM by BROMOscan assay; method in brief: as §1
[20] = biological target: Bromodomain and PHD finger-containing protein 3 (Homo sapiens) (UniProt Q9ULD4); assay: Binding affinity to human partial length BRPF3 (E588 to G701 residues) expressed in bacterial expression system at 1 uM by BROMOscan assay; method in brief: as §1
[21] = biological target: Mitogen-activated protein kinase kinase kinase 5 (Homo sapiens) (UniProt Q99683); assay: Inhibition of recombinant human ASK1 (649 to 946 residues) at 10 uM using myelin basic protein as substrate measured after 40 mins in presence of [gamma33P]ATP by scintillation counting method
Mus musculus = species: Mus musculus; assay: Inhibition of full-length recombinant mouse BLK V421E mutant at 10 uM using poly(Glu, Tyr) 4:1 as substrate measured after 40 mins in presence of [gamma33P]ATP by scintillation counting method; method in brief: as §2
[22] = biological target: E3 ubiquitin-protein ligase TRIM33 (Homo sapiens) (UniProt Q9UPN9); assay: Binding affinity to human partial length TRIM33 (D882 to A1087 residues) expressed in bacterial expression system at 1 uM by BROMOscan assay; method in brief: as §1
[23] = biological target: Tyrosine-protein kinase Lck (Homo sapiens) (UniProt P06239); assay: Inhibition of recombinant full-length human Lck at 10 uM using KVEKIGEGTYGVV as substrate measured after 40 mins in presence of [gamma33P]ATP by scintillation counting method

Sequence of Bromodomain-containing protein 3 (Homo sapiens) (Q15059 2-726 limits assumed): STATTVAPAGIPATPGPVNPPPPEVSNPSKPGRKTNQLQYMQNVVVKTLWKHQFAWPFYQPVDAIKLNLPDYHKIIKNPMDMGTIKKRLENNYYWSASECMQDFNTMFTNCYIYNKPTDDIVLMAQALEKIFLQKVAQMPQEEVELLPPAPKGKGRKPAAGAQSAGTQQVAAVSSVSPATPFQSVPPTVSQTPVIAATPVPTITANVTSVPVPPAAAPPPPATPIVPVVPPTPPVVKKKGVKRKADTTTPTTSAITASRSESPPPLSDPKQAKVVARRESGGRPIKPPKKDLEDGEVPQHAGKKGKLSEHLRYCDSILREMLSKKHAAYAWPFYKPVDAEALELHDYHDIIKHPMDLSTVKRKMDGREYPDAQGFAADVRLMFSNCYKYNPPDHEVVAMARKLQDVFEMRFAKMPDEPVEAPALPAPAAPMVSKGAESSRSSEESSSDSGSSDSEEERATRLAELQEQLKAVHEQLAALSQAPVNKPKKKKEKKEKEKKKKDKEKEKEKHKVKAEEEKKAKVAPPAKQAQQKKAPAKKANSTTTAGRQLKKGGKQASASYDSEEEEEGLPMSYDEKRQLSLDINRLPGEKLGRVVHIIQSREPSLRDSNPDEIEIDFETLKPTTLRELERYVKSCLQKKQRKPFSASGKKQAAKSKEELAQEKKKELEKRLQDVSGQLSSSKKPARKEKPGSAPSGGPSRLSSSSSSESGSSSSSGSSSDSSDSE
Sequence of Serine/threonine-protein kinase SIK1 (Homo sapiens) (P57059 whole entry, the tested form may be a part): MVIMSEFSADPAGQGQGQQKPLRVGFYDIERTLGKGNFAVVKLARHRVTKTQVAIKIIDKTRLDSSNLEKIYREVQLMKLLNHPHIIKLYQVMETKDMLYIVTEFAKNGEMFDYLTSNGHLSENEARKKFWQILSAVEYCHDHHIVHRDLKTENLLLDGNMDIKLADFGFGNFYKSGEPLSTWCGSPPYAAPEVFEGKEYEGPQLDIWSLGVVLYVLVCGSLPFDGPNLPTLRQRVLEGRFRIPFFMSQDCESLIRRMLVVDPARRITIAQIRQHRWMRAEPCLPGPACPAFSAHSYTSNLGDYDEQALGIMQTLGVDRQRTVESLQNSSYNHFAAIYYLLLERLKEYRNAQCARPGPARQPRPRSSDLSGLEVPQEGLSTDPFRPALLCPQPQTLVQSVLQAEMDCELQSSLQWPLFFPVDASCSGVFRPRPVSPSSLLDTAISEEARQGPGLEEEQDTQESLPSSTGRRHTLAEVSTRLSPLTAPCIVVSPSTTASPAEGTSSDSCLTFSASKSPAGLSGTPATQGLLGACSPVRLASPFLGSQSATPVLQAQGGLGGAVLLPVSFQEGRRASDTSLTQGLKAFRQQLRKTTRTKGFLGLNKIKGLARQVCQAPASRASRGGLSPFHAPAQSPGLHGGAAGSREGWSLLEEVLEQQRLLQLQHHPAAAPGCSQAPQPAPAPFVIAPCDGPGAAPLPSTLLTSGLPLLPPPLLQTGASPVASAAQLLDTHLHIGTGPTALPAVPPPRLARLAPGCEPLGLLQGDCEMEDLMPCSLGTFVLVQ
Sequence of Bromodomain-containing protein 7 (Homo sapiens) (Q9NPI1 whole entry, the tested form may be a part): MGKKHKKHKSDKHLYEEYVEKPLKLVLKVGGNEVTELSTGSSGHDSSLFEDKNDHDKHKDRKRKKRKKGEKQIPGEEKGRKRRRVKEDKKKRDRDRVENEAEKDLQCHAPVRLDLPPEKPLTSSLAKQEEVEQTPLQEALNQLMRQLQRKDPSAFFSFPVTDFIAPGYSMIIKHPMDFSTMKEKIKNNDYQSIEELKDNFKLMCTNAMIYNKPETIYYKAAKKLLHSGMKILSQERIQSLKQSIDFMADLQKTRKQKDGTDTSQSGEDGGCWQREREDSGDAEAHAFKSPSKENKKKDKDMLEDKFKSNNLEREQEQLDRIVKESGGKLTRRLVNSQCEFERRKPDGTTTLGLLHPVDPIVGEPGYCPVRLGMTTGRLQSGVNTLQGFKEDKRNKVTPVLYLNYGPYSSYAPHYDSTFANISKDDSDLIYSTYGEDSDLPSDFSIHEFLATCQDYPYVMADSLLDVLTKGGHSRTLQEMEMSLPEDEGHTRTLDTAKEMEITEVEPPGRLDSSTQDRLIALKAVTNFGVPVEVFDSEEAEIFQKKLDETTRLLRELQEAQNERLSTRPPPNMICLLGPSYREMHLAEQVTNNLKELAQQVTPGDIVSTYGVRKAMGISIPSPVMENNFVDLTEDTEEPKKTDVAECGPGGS
Sequence of Mitogen-activated protein kinase kinase kinase 5 (Homo sapiens) (Q99683 whole entry, the tested form may be a part): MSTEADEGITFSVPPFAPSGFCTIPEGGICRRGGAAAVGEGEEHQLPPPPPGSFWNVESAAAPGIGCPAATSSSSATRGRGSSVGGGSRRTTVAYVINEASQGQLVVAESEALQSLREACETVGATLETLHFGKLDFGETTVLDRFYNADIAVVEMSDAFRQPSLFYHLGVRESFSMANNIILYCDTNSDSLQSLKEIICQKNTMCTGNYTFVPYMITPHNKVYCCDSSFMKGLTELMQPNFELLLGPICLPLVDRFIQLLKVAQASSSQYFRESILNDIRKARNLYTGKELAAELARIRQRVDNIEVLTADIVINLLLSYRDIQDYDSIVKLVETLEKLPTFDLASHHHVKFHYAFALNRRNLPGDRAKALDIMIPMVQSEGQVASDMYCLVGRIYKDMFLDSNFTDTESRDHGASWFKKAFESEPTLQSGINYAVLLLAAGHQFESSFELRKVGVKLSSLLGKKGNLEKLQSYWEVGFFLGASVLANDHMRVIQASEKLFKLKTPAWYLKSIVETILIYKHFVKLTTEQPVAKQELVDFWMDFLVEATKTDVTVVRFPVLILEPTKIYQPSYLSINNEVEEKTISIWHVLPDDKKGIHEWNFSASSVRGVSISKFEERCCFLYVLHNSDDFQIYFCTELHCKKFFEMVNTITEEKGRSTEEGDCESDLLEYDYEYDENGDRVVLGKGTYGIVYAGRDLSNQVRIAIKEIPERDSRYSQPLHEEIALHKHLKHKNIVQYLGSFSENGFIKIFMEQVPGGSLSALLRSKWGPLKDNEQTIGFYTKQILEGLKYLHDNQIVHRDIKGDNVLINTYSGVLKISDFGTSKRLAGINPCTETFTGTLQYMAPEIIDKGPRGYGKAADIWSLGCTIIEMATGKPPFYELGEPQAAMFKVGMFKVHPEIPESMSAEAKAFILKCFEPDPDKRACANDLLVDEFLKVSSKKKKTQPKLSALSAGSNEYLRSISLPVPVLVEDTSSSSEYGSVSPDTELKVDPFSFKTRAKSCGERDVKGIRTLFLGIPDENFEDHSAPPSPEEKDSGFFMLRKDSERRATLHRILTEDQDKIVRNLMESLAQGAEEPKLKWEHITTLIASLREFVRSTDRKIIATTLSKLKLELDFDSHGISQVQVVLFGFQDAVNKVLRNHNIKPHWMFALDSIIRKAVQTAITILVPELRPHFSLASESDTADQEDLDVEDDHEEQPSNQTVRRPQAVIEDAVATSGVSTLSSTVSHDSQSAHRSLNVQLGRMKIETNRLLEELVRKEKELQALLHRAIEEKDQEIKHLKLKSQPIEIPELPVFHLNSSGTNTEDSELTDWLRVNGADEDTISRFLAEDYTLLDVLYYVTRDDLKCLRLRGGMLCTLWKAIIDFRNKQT
Sequence of MAPK/MAK/MRK overlapping kinase (Homo sapiens) (Q9UQ07 whole entry, the tested form may be a part): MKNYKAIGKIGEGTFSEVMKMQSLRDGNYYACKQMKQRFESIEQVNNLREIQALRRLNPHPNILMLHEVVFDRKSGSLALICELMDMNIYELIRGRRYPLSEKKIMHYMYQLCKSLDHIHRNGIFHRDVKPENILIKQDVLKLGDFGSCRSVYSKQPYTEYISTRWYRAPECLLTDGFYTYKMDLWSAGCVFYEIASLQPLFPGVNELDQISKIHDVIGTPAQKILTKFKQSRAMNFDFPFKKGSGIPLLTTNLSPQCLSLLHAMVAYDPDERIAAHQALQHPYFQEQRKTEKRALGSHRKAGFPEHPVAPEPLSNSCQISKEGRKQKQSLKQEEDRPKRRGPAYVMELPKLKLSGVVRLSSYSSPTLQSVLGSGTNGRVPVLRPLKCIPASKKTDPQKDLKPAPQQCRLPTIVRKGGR
Sequence of Serine/threonine-protein kinase 38-like (Homo sapiens) (Q9Y2H1 2-464 limits assumed): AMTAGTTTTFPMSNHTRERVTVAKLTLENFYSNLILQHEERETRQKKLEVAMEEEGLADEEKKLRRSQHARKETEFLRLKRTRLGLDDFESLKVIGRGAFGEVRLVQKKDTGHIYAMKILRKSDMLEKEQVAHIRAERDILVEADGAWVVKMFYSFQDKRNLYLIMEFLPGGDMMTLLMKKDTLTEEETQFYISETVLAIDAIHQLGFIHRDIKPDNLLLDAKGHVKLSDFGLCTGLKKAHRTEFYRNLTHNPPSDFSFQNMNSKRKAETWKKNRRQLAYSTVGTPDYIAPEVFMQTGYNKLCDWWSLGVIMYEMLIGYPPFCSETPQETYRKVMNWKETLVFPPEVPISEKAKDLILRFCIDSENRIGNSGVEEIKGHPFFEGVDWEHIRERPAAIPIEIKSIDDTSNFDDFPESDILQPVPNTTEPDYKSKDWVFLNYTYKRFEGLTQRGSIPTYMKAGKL
Sequence of Serine/threonine-protein kinase Nek6 (Homo sapiens) (Q9HC98 whole entry): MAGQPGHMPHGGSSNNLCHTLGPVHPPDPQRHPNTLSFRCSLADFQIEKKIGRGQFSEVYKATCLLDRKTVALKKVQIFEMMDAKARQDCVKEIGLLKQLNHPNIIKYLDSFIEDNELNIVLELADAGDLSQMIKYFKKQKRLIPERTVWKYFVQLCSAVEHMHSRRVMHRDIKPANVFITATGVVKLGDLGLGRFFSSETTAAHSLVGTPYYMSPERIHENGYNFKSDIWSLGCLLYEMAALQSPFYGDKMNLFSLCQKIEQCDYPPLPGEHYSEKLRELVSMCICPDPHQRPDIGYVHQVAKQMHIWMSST

## CN1C[C@H](Nc2nc3cc[nH]c3c(=O)n2C)C[C@H](c2ccc3c(c2)OCCO3)C1
[1]
  inhibition: inactive
[2]
  Activity: Active
[3]
  inhibition: inactive
[4]
  inhibition: inactive
[5]
  Activity: inactive
[6]
  inhibition: inactive
[7]
  Activity: Active
[8]
  inhibition: inactive
[9]
  inhibition: inactive
[10]
  inhibition: inactive
[11]
  inhibition: inactive
[12]
  inhibition: inactive
[13]
  inhibition: inactive
[14]
  inhibition: inactive
[15]
  Activity: Active
[16]
  Activity: inactive
[17]
  inhibition: inactive
[18]
  inhibition: inactive
Homo sapiens
  inhibition: inactive
[19]
  Activity: inactive
[20]
  Activity: Active
[21]
  inhibition: inactive
Mus musculus
  inhibition: inactive
[22]
  Activity: inactive
[23]
  inhibition: inactive
